# Data from ChEMBL document CHEMBL1135395, “Design and synthesis of potent nonpeptidic farnesyltransferase inhibitors based on a terphenyl scaffold” (J Med Chem, 2002).
# pIC50: −log10 of the molar value.
# Columns and labels:
# [1] = biological target: Protein farnesyltransferase (Homo sapiens, UniProt P49354+P49356); experiment: Inhibition of farnesyltransferase from human Burkitt lymphoma (Daudi) cells
# In short: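 Partially purified enzyme from Daudi cells was incubated with [3H]FPP and recombinant H-Ras-CVLS at a range of inhibitor concentrations for 30 min at 37 °C. IC50 was determined.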
# [2] = biological target: Geranylgeranyl transferase type I (Homo sapiens, UniProt P49354+P53609); experiment: Inhibition of partially purified Geranylgeranyl transferase type I (GGTase-I) from human Burkitt lymphoma (Daudi) cells
# In short: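 Partially purified enzyme from Daudi cells was incubated with [3H]GGPP and recombinant H-Ras-CVLL at a range of inhibitor concentrations for 30 min at 37 °C. The reaction was stopped and filtered on glass fiber filters to separate free from Ras-bound label.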
SMILES,pIC50 [1],pIC50 [2]
COC(=O)c1cccc(-c2ccc(NCc3cncn3Cc3ccc([N+](=O)[O-])cc3)cc2-c2ccccc2)c1,6.51,5.23
N[C@@H](CS)CNc1ccc(-c2cccc(C(=O)O)c2)cc1,6.82,4.05
N[C@@H](CS)CNc1ccc(-c2cccc(C(=O)O)c2)c(-c2ccccc2)c1,7.70,6.19
COc1cc(NC[C@@H](N)CS)ccc1-c1cccc(C(=O)O)c1,7.43,4.46
O=C(O)c1cccc(-c2ccc(NCc3cccc(S)c3)cc2-c2ccccc2)c1,< 5.00,< 5.00
Nc1ccc(Cn2cncc2CNc2ccc(-c3cccc(C(=O)O)c3)c(-c3ccccc3)c2)cc1,,5.15
COC(=O)c1cccc(-c2ccc(NCc3ccc(S)cc3)cc2-c2ccccc2)c1,< 5.00,< 5.00
COC(=O)c1cccc(-c2ccc(NCc3cncn3Cc3ccc(C#N)cc3)cc2-c2ccccc2)c1,6.42,5.16
COC(=O)c1cccc(-c2ccc(NC(=O)c3cccc(S)c3)cc2-c2ccccc2)c1,< 5.00,< 5.00
O=C(CCS)Nc1ccc(-c2cccc(C(=O)O)c2)c(-c2ccccc2)c1,5.42,< 5.00
CSCC[C@H](NC(=O)c1ccc(NC[C@@H](N)CS)cc1)C(=O)O,6.82,
O=C(O)c1cccc(-c2ccc(NC(=O)c3cccc(S)c3)cc2-c2ccccc2)c1,< 5.00,< 5.00
COC(=O)c1cccc(-c2ccc(NCc3cccc(S)c3)cc2-c2ccccc2)c1,< 5.00,< 5.00
O=C(O)c1cccc(-c2ccc(NCc3cnc[nH]3)cc2-c2ccccc2)c1,5.64,5.30
COC(=O)c1cccc(-c2ccc(NCc3cncn3Cc3ccc(N)cc3)cc2-c2ccccc2)c1,5.25,< 5.00
CCCOc1cc(NC[C@@H](N)CS)ccc1-c1cccc(C(=O)O)c1,7.39,5.62
N[C@@H](CS)CNc1ccc(-c2ccccc2)cc1,5.92,< 4.00
O=C(O)c1cccc(-c2ccc(NCc3cncn3Cc3ccc([N+](=O)[O-])cc3)cc2-c2ccccc2)c1,6.35,5.41
N[C@@H](CS)CNc1ccc(-c2cccc(C3N=NN=N3)c2)cc1,7.52,5.36
COC(=O)c1cccc(-c2ccc(NCc3c[nH]cn3)cc2-c2ccccc2)c1,< 5.00,< 5.00
N#Cc1ccc(Cn2cncc2CNc2ccc(-c3cccc(C(=O)O)c3)c(-c3ccccc3)c2)cc1,6.37,5.36
Cc1cccc(-c2ccc(NC[C@@H](N)CS)cc2)c1,6.11,< 4.00
O=C(O)c1cccc(-c2ccc(NCc3ccc(S)cc3)cc2-c2ccccc2)c1,< 5.00,< 5.00
COC(=O)c1cccc(-c2ccc(NC(=O)CCS)cc2-c2ccccc2)c1,< 5.00,< 5.00
COC(=O)c1cccc(-c2ccc(NCc3ccccc3S)cc2-c2ccccc2)c1,< 5.00,< 5.00
COC(=O)c1cccc(-c2ccc(NC[C@@H](N)CS)cc2)c1,6.03,4.00
